High-throughput results as filed in PubChem.
This is a sample that favours compounds with a hit; in the whole collection about 6.8% have one here.
HEK293 NFkB inh = inhibitors of PMA/ionomycin-induced NF-kB reporter, primary screen, antigen receptor NF-kB inhibitor project, cell-based, HEK-293 luciferase reporter, luminescence | HEK-293 NF-kB luciferase reporter | inhibition, % at 3 µM | 62,000 tested, 0.21% active | AID 465, 2006;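 active = inhibition above the mean of all tested compounds plus 3 SD, cut at about 40% in these data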;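 also: 0% = stimulated DMSO wells and 100% = 10 µM reference inhibitor 5653914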
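System: NF-kB luciferase reporter HEK-293 cells | Replication: Single test | Control set: DMSO vs reference inhibitor | Evaluation: % inhibition | Schedule: 1 h pretreatment, 16 h stimulation, 37 °C | Probe or stimulus: PMA with ionomycin | Compound dosing: One dose, 3 µM | Detection: Luciferase luminescence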
Cdc25B block = inhibitors of Cdc25B phosphatase catalytic domain, primary screen, biochemical, OMFP fluorescence. inhibition, %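 (compounds tested at 10 µM final in the well)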. AID 368, 2006. M-phase inducer phosphatase 2 (Homo sapiens), P30305. 65,000 tested, 0.1% active. recombinant Cdc25B, OMFP fluorescence Ex485/Em525; in the data active = inhibition above about 50%
M1 antag = antagonists of rat M1 muscarinic receptor; Muscarinic acetylcholine receptor M1 (Rattus norvegicus), P08482; CHO-M1 cells, Fluo-4 calcium, ACh EC80 antagonist mode; active compounds read low; B-score at 10 µM; 64,000 tested, 3.4% active;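 active = calcium fluorescence response, raw or row-and-column corrected B-score, differing from the plate sample mean either way at a set confidence level, mostly lower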
Target sequence (P08482 whole entry, looked up): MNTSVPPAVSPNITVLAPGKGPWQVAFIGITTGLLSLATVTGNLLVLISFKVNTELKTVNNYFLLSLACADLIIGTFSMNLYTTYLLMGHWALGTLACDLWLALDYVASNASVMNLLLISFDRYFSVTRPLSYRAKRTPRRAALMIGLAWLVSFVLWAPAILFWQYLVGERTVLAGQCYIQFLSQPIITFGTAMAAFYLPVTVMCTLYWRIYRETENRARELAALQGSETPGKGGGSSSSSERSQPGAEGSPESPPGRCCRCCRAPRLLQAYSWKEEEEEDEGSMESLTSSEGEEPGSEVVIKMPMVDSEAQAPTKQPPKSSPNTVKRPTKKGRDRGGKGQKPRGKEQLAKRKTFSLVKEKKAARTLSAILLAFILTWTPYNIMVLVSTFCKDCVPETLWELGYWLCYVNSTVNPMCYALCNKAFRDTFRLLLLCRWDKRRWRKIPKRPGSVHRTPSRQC
MKP-1 inh = MKP-1 phosphatase inhibitors, primary screen, biochemical, in vitro; Dual specificity protein phosphatase 1 (Homo sapiens), P28562; recombinant MKP-1, OMFP hydrolysis fluorescence; inhibition, %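 (compounds tested at a single concentration somewhere between 10 and 100 µM)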; 65,000 tested, 0.15% active; AID 374, 2006;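 active = inhibition above about 50%, limit read from the data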;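 also: 0% = DMSO max control wells and 100% = wells with enzyme stopped by NaOH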
M1 ag = M1 muscarinic receptor agonists, primary screen, CHO-M1 cells, Fluo-4 calcium, agonist mode; Muscarinic acetylcholine receptor M1; Fluo-4 calcium fluorescence; active compounds read high; B-score at 10 µM; 64,000 tested, 3% active; AID 626, 2007;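 active = fluorescence rise, raw or as B-score row- and column-corrected plate score, outside the 99.7% band of its plate's samples, either direction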
HER2 expr 66K = inhibitors of Her2 protein expression, primary screen, SKBR-3 cells, AlphaScreen, 66K library. SKBR-3 HER2 protein level, 18-24 h; active compounds read low. HER2 level % of control, % at 10 µM. 65,000 tested, 0.69% active. AID 645, 2007;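 active = HER2 level under 5% of the carrier-only control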;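 also: 100% = DMSO carrier and 0% = 500 nM PU-H71 HSP90 inhibitor; lower value means stronger loss of Her2 protein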
M1 antag confirm = rat M1 muscarinic receptor antagonists, confirmation, CHO cells, Fluo-4 calcium, duplicate. 1,700 tested, 43% active. calcium response (max-min fluorescence) at 10 µM. shares compounds with M1 antag. ACh EC80 antagonism; active compounds read low;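 active = calcium response below the same-plate mean of wells given acetylcholine alone at its 80%-effect dose, minus 3 SD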;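 also: raw fluorescence intensity difference in arbitrary instrument units and not normalized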
mGluR4 antag = human mGluR4 response to M1 antagonist hits, M1 allosteric modulator project, cell-based, antagonist mode, secondary assay 1 | shares compounds with M1 antag | 1,700 tested, 0.9% active | fluorescence response (max-min) at 10 µM | CHO-mGluR4 calcium flux, Fluo-4 fluorescence, glutamate EC80; active compounds read low | AID 678, 2007;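 active = fluorescence response below the plate's average for near-maximal glutamate wells, less 3 SD of those wells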;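 also: raw unnormalized fluorescence span taken in the window right after glutamate addition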
* = called active by the depositor; x = not tested or not shown.

SMILES	HEK293 NFkB inh	Cdc25B block	M1 antag	MKP-1 inh	M1 ag	HER2 expr 66K	M1 antag confirm	mGluR4 antag
O=C(COc1ccccc1Cl)NC(=O)NC1CCCC1	-4	-2	-8.7*	3	-0.27	93	233*	267
COc1ccc(-c2noc(CSc3nc4ccccc4c(=O)n3-c3ccccc3)n2)cc1OC	12	-3	-3.9*	20	0.0052	84	671	235
CCn1nnnc1-c1ccc(OC)c(S(=O)(=O)NCCc2ccccc2)c1	17	-2	0.27	8	-0.8	95	x	x
CCN(CC)CCCNC(=O)c1c(O)c2c([nH]c1=O)CCCC2	5	-4	-0.61	1	-1	141	x	x
C=C(C)COc1ccc2c(C)c(CC(=O)OC)c(=O)oc2c1C	-20	-12	-2*	1	-1.2	79	641	225
Cc1cc(C(=O)N2CCN(Cc3ccc4c(c3)OCO4)CC2)cs1	8	0	0.012	1	-0.1	145	x	x
Cc1nnc(C)c2c(C)n(Cc3ccc4c(c3)OCO4)c(C)c12	11	5	-4.5*	-15	0.25	114	535*	203
CN(C(=O)Cn1c(=O)n(CCCCC(=O)NC2CCCC2)c(=O)c2ccccc21)C1CCCCC1	16	7	0.47	-1	0.56	84	x	x
c1ccc2c(c1)[nH]c1c(N3CCSCC3)ncnc12	x	-9	-2.9*	-25	3.9	87	678	241
CCN(CC)S(=O)(=O)c1cccc(-c2nnc(SCCOc3ccccc3)o2)c1	26	-38	-0.45	9	-0.47	105	x	x
COc1ccc(CCn2c(=N)c(C(=O)NCc3ccco3)cc3c(=O)n4ccccc4nc32)cc1	x	-10	-2.7*	-9	0.7	110	540	229
COc1ccccc1N1CCN(C(=O)c2sc3nc(-c4ccccc4)cn3c2C)CC1	25	-20	-3.5*	30	0.65	90	639	190
O=C(CSc1ncnc2c1oc1ccccc12)NCc1ccc(F)cc1	7	-6	-0.39	4	0.43	83	x	x
CCCc1nc(SCc2ccccn2)c2c(=O)n(C)c(=O)n(C)c2n1	0	-17	-1.4*	3	-1.1	87	405*	204
O=S(=O)(c1ccc2ccccc2c1)N1CCCCC1	7	-2	0.97	-6	0.69	138	x	x
Cc1cc(C)n(C(=O)c2cc3ccccc3c(=O)o2)n1	0	-7	-5.1*	9	0.18	96	662	250
Cc1ccc(-c2nc(CSCC(=O)NCCN3CCN(Cc4ccccc4)CC3)c(C)o2)cc1	18	-37	-5.3*	2	0.019	82	423*	253
COc1ccc(OC)c(CNC(=O)C2CCN(S(=O)(=O)N3CCCC3)CC2)c1	3	-14	0.52	3	0.86	88	x	x
COc1ccc(C(c2nnnn2Cc2ccc(F)cc2)N2CCN(c3ccc(OC)cc3)CC2)cc1 (configuration not stated)	14	-2	-3.8*	-19	0.8	58	661	168
COc1ccc(C2C(C(=O)N3CCN(c4ccccc4)CC3)c3ccccc3C(=O)N2C)cc1OC (configuration not stated)	13	x	-4.4*	x	0.53	151	538	201
O=C(NCC1COc2ccccc2O1)C1CCN(S(=O)(=O)c2cccc3nsnc23)CC1 (configuration not stated)	8	-12	0.22	-2	-0.052	110	x	x
O=C(NCCOC(=O)c1ccncc1)c1ccccc1	14	-11	-0.45	7	-0.1	106	x	x
CCCOc1ccc2oc(=O)c3c(c2c1)CCCN3C(=O)CN1CCCC(C(=O)OCC)C1 (configuration not stated)	19	-19	-4.9*	7	0.65	69	440*	255
COc1ccc(OC)c(CNC(=O)C2CCN(C(=O)N(C)C)CC2)c1	-2	-23	-3*	11	-0.32	122	644	266
CCc1nc(SCc2ccc(C(=O)OC)o2)c2c(=O)n(C)c(=O)n(C)c2n1	16	3	-6.7*	-5	-1	121	280*	226
SMILES	HEK293 NFkB inh	Cdc25B block	M1 antag	MKP-1 inh	M1 ag	HER2 expr 66K	M1 antag confirm	mGluR4 antag
COC(=O)C1=C(C)NC(C)=C(C(=O)OC)C1c1cn(-c2ccccc2)nc1-c1ccco1	x	4	0.0064	21	-0.06	54	x	x
Cc1c(C(=O)N2CCOCC2)sc2nc(-c3ccccc3)cn12	-12	-26	1.1	18	-0.46	114	x	x
C=CCNc1nc2c(c(=O)[nH]c(=O)n2C)n1Cc1cccc(C)c1	4	3	-1.1	10	-1.1	112	x	x
CCN1C(=O)CC(C(=O)Nc2ccc(F)cc2)SC1=Nc1cccc(OC)c1 (configuration not stated)	5	-8	-1.5	-12	1.7	76	x	x
COc1cc(C)c(C(C)C)cc1S(=O)(=O)NCCCn1ccnc1	22	-4	-0.24	-14	-0.025	95	x	x
O=C(CC(SCCO)c1ccc(F)cc1)c1ccco1 (configuration not stated)	10	-1	0.099	1	0.042	20	x	x
CN(C)C(CNC(=O)c1cccc(S(=O)(=O)N2CC3(C)CC2CC(C)(C)C3)c1)c1ccco1 (configuration not stated)	18	-14	-3.3*	21	0.05	88	517*	159
O=S1(=O)N=C2CCCCCN2C(c2ccncc2)N1 (configuration not stated)	-4	6	0.076	23	0.22	106	x	x
COC(=O)c1ccc(S(=O)(=O)N(Cc2cc3cc4c(cc3[nH]c2=O)OCO4)C2CCCCC2)cc1	8	5	1.3	-8	-0.2	70	x	x
CC(C)(O)c1cn(-c2nonc2N)nn1	4	2	0.62	2	-0.23	87	x	x
O=C1C(=C2CCCCC2)SC(=S)N1Cc1ccco1	11	-9	-7.3*	8	-1	73	111*	206
O=C(CSc1nnc(-c2cccs2)n1-c1ccccc1)N1CCc2ccccc21	-3	-7	-3*	4	0.15	103	457	205
CCCCn1c(Cc2ccccc2)n[nH]c1=S	7	-7	-12*	28	-0.46	90	53*	263
